# An excerpt weighted towards active compounds, which were near 4% of everything screened.
# TAAR1 agonist: human TAAR1 agonists, primary screen, Fluo-8 calcium fluorescence, CHO RD-HGA16 cells; 0.99% of 360,000 active; Trace amine-associated receptor 1 (Homo sapiens), Q96RJ0; activation, % at 3 µM; vehicle wells 0%, saturating PEA agonist 100%; AID 624467, 2012;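 active = activation above the mean activation of all test compounds in the run plus 3 SD, cut at about 38% in these data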
#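 Test system: RD-HGA16 (CHO) cells co-expressing Gα16 and hTAAR1 / Benchmarks: DMSO vehicle as 0%, PEA at EC100 as 100% / Repeats: no replicates (n 1) / Measure: % activation from peak over basal fluorescence ratio, DMSO-to-PEA scaled / Timing: 17-24 h plating, Fluo-8 75 min 37 °C, 30 min RT / Technique: kinetic Fluo-8 calcium fluorescence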
# OX1R antag-1: OX1R (HCRTR1) antagonists, primary screen, fluorescence, CHO/OX1R cells, Fluo-8 calcium, orexin A; Orexin/Hypocretin receptor type 1 (Homo sapiens), O43613; Fluo-8 calcium fluorescence; inhibition, % at 5 µM; 0.43% of 330,000 active;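 active = inhibition above its plate's threshold, mean inhibition of all tested compounds on the plate plus 3 SD, cut at about 37% in these data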;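 also: 0% = orexin A challenge wells and 100% = SB-334867-A antagonist wells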
# Target sequence (O43613 whole entry, looked up): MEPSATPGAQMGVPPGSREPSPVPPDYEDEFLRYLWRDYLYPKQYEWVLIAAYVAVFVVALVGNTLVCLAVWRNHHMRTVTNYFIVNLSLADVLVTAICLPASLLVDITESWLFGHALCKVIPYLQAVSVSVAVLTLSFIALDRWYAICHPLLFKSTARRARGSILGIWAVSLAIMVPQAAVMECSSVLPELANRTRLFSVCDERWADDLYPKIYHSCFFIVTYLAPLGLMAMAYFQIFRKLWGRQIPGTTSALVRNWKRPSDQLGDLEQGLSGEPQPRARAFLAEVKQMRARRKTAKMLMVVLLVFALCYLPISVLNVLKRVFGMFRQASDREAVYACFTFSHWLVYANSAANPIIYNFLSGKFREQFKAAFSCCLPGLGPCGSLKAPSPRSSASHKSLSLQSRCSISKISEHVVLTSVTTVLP
# CHO parental Ca: ATP-evoked calcium signal inhibitors, parental CHO, primary screen, counter-screen for OX1R antagonist project, cell-based, fluorescence, Fluo-8 calcium dye; parental CHO-K1, ATP-induced calcium, Fluo-8 fluorescence; inhibition, % at 5.6 µM; 0.63% of 330,000 active; AID 463079, 2010;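 active = inhibition above that plate's mean sample inhibition plus 3 SD, cut at about 26% in these data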;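 also: 0% = ATP-challenged DMSO wells and 100% = DMSO wells without ATP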
#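 material = parental CHO cells | also added = ATP as calcium-mobilizing challenge | dosing = single point at 5.6 µM | detection = intracellular calcium via Fluo-8 no-wash fluorescent dye | read-out = % inhibition | benchmarks = low control ATP plus DMSO, high control DMSO only | repeats = one well per compound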
# TAAR1 antag: human TAAR1 antagonists, primary screen, Fluo-8 calcium fluorescence, CHO RD-HGA16 cells. Trace amine-associated receptor 1 (Homo sapiens), Q96RJ0. 1.5% of 360,000 active. inhibition, % at 3 µM. AID 624466, 2012. antagonist;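 active = inhibition above a per-plate cutoff, the mean inhibition of test compounds on that plate plus 3 SD, cut at about 49% in these data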;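 also: 0% = DMSO plus EC80 beta-PEA response and 100% = DMSO alone without agonist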
#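 System: RD-HGA16 CHO cells with stable hTAAR1 and Gα16 | Probe or stimulus: EC80 β-phenethylamine stimulus | Dosing: 3 µM, single point | Times: Dye loading 75 min at 37 °C, then 30 min room temperature | Measured by: Fluo-8 calcium-sensitive fluorescence | Read-out basis: % inhibition of agonist calcium response | Replicates: n of 1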
# OX1R antag-2: antagonists of human orexin 1 receptor (OX1R) | AID 485270, 2010 | 1.8% of 330,000 active | inhibition, % at 6.6 µM | OX1R-expressing cells, FRET antagonist read-out; in the data active = inhibition mostly above about 38%, no sharp cut-off; inactive = mostly below about 40%;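 also: 0% = agonist challenge alone and 100% = reference antagonist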
# NTR1 ag: agonists of human NTR1, primary screen, imaging, U2OS cells, beta-arrestin-GFP, high content. Neurotensin receptor type 1 (Homo sapiens), P30989. NTR1-U2OS beta-arrestin-GFP spot imaging, agonist mode. activation, % at 20 µM. 0.17% of 330,000 active. AID 493036, 2011;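 active = activation at or above 40% of the spot to cytoplasm intensity ratio, with at least 20 cells analyzed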;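 also: 0% = DMSO without peptide and 100% = 100 nM NTR1 peptide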
# TAAR1 ag conf: human TAAR1 agonists, retest of hits, confirmation, Fluo-8 calcium fluorescence, CHO RD-HGA16 cells | AID 651783, 2012 | activation, % at 3 µM | scaled: DMSO 0%, maximal phenethylamine 100% | 82% of 2,400 active | shares compounds with TAAR1 agonist;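 active = activation above a cutoff set at the run's mean compound activation plus 3 SD, cut at about 39% in these data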
# Ga16 ag counter: nonselective calcium mobilization agonists, CHO-Ga16 cells, counter-screen for hTAAR1 agonist project, cell-based, fluorescence, CHO-Ga16 parental line; shares compounds with TAAR1 agonist; Fluo-8 calcium fluorescence; normalized to maximal ATP response, DMSO zero; activation, % at 3 µM; 50% of 2,400 active; AID 651787, 2012;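 active = activation above the run cutoff, the mean activation over all tested wells plus 3 SD, cut at about 12% in these data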;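 also: 0% = DMSO wells and 100% = maximal ATP response on the peak over basal ratio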
# TAAR1 desensitize: TAAR1 desensitization by agonist hits, confirmation, counter-screen for TAAR1 agonist project, cell-based, fluorescence, tachyphylaxis | shares compounds with TAAR1 agonist | CHO RD-HGA16 hTAAR1, Fluo-8 calcium, beta-PEA response inhibition | inhibition, % at 3 µM | 46% of 2,400 active | AID 651951, 2012;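 active = inhibition above the run cutoff, the mean inhibition of all test compounds plus 3 SD, cut at about 49% in these data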;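 also: beta-PEA stimulus applied at its EC80; loss of beta-PEA calcium signal after compound pretreatment read as receptor desensitization; 0% = DMSO with beta-PEA at EC80 and 100% = DMSO alone without agonist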
# Ga16 nonsel ant: inhibition of ATP-evoked calcium response in CHO-Ga16 cells, counter-screen for TAAR1 agonist project, cell-based, fluorescence. shares compounds with TAAR1 agonist. inhibition, % at 3 µM. AID 651952, 2012. CHO-Ga16 ATP-induced calcium, Fluo-8 fluorescence. 39% of 2,400 active;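 active = inhibition above the plate's mean compound inhibition plus 3 SD, computed per plate, cut at about 22% in these data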;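 also: 0% = EC80 ATP with DMSO and 100% = DMSO wells without ATP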
# Starred values were filed as active, the others as inactive; / = no result given.
SMILES,TAAR1 agonist,OX1R antag-1,CHO parental Ca,TAAR1 antag,OX1R antag-2,NTR1 ag,TAAR1 ag conf,Ga16 ag counter,TAAR1 desensitize,Ga16 nonsel ant
O=C(NC1CCCCC1)c1cccnc1C(=O)O,5,-12,2,-3,16,-1,/,/,/,/
O=c1ccc2[n+]([O-])c3ccc(O)cc3oc-2c1,58*,/,/,8,/,/,32,42*,26,42*
Cc1ccc(NS(=O)(=O)c2ccc(C(=O)OCC(=O)Nc3cc(C)on3)cc2)cc1,72*,/,/,7,/,/,72*,35*,50*,37*
O=C(N/N=C/c1cccc(Cl)c1)C1CCCC1,0,-22,-9,-3,15,-1,/,/,/,/
Cc1ccc(OC(C)C(=O)Nc2ccc(F)cc2)c([N+](=O)[O-])n1 (stereo unspecified),0,11,-1,10,2,-2,/,/,/,/
COc1cc(OC)cc(-c2oc(=O)c3cc(OC)c(OC)cc3c2C(F)(F)F)c1,3,-15,-23,3,4,2,/,/,/,/
CN1C(=O)NC(c2ccccc2)C2=C1CN(CCc1ccccc1)C2=O (stereo unspecified),58*,-18,-11,19,9,0,72*,2,54*,11
CCn1cc(S(=O)(=O)NCCc2ccccc2OC)cn1,46*,-9,-6,-5,9,-1,59*,8,24,7
C=C(C)CN(CC)C(=O)COc1ccc(S(=O)(=O)Nc2ccc(OC)cc2)cc1,63*,2,-4,14,9,-3,59*,30*,23,22*
CCCc1cc(=O)[nH]c(SCCCCN2C(=O)c3ccccc3C2=O)n1,2,-11,-17,13,14,2,/,/,/,/
FC(F)(F)c1cc(CCN2CCNC[C@H]2Cc2cccc3ccccc23)cc(C(F)(F)F)c1,84*,-4,28,95*,12,51*,51*,28*,40,40*
CC(C)(C)C(=O)/C(=C/c1ccc(Cl)cc1)n1cncn1,-1,/,/,-13,/,8,/,/,/,/
O=C(COC(=O)/C=C/c1ccc(Cl)cc1)Nc1ccccc1,62*,-6,8,44,9,1,15,2,6,6
CCOc1ccc(-c2c(C(=O)N/N=C/c3ccc(OC)cc3)nnn2-c2nonc2N)cc1,51*,-18,-24,5,24,5,47*,23*,4,4
O=C(Nc1ccc(Cl)cc1)Nc1ccc(N2CCOCC2)cc1,66*,-3,9,79*,12,-1,49*,13*,49*,22*
CC(C)[C@H](NC(=O)CC1CCCC1)C(=O)N1CCC[C@H]1C(=O)NCCc1ccccc1Cl,65*,/,/,57*,/,/,85*,-1,86*,2
CN(C)c1ccc(C(C(=O)NCC2CCCO2)N(C(=O)c2snc(C(N)=O)c2N)c2ccc3c(c2)OCO3)cc1 (stereo unspecified),13,-19,-8,22,32,1,/,/,/,/
Cc1cc2nc3c(=O)n(C4CCCCC4)c(=O)[nH]c3nc2cc1N,57*,/,/,12,/,/,28,64*,27,39*
O=C(CSc1nc2[nH]ncc2c(=O)[nH]1)NCCc1ccccc1,57*,12,-8,12,2,0,29,0,13,10
O=C(Nc1nccs1)c1ccc2ccccc2c1,11,-25,-26,13,7,0,/,/,/,/
NCCOc1ccc(C23CC4CC(CC(C4)C2)C3)cc1,81*,2,7,16,-2,0,94*,60*,81*,76*
C=CCn1c(N)c(C(=O)Nc2ccc(C)cc2)sc1=S,62*,-11,-7,40,17,1,-4,-1,1,12
COc1ccc2c(c1)-c1c(ssc1=S)C(C)(C)N2S(=O)(=O)c1ccc(C)cc1,-1,-17,-13,0,5,3,/,/,/,/
NC(=O)CSc1nc2ccccc2c(=O)n1Cc1ccco1,2,-14,-11,-4,21,0,/,/,/,/
CN(C)C=Nc1c(Br)cc(Br)c2nonc12,87*,58*,64*,78*,43,9,48*,73*,56*,66*
CCOC(=O)c1sc2c(c1C)C(c1cccs1)C1=C(CCCC1=O)N2 (stereo unspecified),68*,21,-10,45,22,14,46*,16*,25,15
COc1ccc(/C=C/c2cccc[n+]2C)c(O)c1,-1,-1,1,-12,32,0,/,/,/,/
COc1cccc(-c2c(C(=O)N/N=C/c3ccsc3)nnn2-c2nonc2N)c1,129*,-28,-9,32,26,1,145*,106*,72*,29*
CC(NC(=O)COC(=O)c1ccc2c(=O)n3c(nc2c1)CCCCC3)c1ccccc1 (stereo unspecified),-1,-27,-17,-3,-2,0,/,/,/,/
